The test system of data set [1] is Mycobacterium tuberculosis. The data set can be described thus: Bactericidal activity against Mycobacterium bovis BCG ATCC 35734 assessed as increase in propidium iodide uptake at 4 uM after 1 to 5 days by flow cytometry. Type of data set: functional, organism-based. To be noted: BCG str. ATCC 35743. In general terms: A flow cytometer gives signals particle by particle.

The subject of data set [2] is Mycobacterium tuberculosis. The experiment in a line: Bactericidal activity against Mycobacterium bovis BCG ATCC 35734 assessed as reduction in colony forming units at 4 uM after 1 to 5 days by time kill assay. To be noted: BCG str. ATCC 35743. Type of data set: functional, organism-based.
Data set [3] has as its system Mycobacterium tuberculosis. The data set can be described thus: Bactericidal activity against Mycobacterium bovis BCG ATCC 35734 assessed as reduction in colony forming units at 1.6 uM after 1 to 5 days by time kill assay. The data set is classed as functional, organism-based. Particulars: BCG str. ATCC 35743.
For data set [4], the system named is Mycobacterium tuberculosis. The data set can be described thus: Bactericidal activity against Mycobacterium bovis BCG ATCC 35734 assessed as increase in propidium iodide uptake at 1.6 uM after 1 to 5 days by flow cytometry. Particulars: BCG str. ATCC 35743. Type of data set: functional, organism-based.
The subject of data set [5] is Mycobacterium tuberculosis. The data set can be described thus: Antibacterial activity against Mycobacterium bovis BCG ATCC 35734 after 5 days by broth dilution method. Type of data set: functional. To be noted: BCG str. ATCC 35743, 120 h. The gist of the method:
(§1)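 Broth dilution; growth read by turbidity; MIC50 and MIC90 are the concentrations reducing growth by 50% and 90% relative to untreated controls; average of two or more separate determinations.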
(In broth dilution the organism is exposed to a series of concentrations in liquid medium.)

Data set [6] deals with Mycobacterium tuberculosis. The experiment in a line: Antibacterial activity against Mycobacterium tuberculosis H37Rv ATCC 27294 after 7 days by broth dilution method. The data set is classed as functional. To be noted: H37Rv ATCC 27294, 168 h. The essentials:
as §1

Data set [7] concerns Vero C1008. The experiment in a line: Cytotoxicity against African green monkey Vero E6 cells assessed as reduction in cell viability after 48 hrs by cell titre 96 aqueous one solution-based assay. Particulars: Chlorocebus sabaeus, Vero C1008, 48 h. The gist of the method: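 Vero cell viability was compared with untreated control cells. IC50 was taken as the concentration giving 50% loss of viability, averaged over two or more separate determinations.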

A short description of data set [8]: Hemolytic activity against human RBC after 1 hr. Type of data set: ADME, cell-based, Erythrocyte. Particulars: human red blood cells (erythrocytes). The gist of the method:
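Human red blood cells were exposed to compound, and lysis was scaled against Triton X-100 (2% v/v), taken as 100% hemolysis. HC50 was the concentration lysing 50% of cells, averaged over two or more separate determinations.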

The test system of data set [9] is Lipid bilayer. The experiment in a line: Binding affinity to DMPG vesicles assessed as increase in melting transition temperature by differential scanning calorimetric analysis. The gist of the method: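 Compound-loaded vesicles of negatively charged dimyristoylphosphatidylglycerol, used as a bacterial membrane surrogate, were scanned by differential scanning calorimetry. The gel-to-liquid melting endotherm was read for melting temperature (Tm) and calorimetric enthalpy (ΔH).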
In general terms: In DSC, transitions show as peaks or steps in heat flow.

Data set [10] concerns Mycobacterium tuberculosis. The data set can be described thus: Bactericidal activity against Mycobacterium bovis BCG ATCC 35734 assessed as reduction in colony forming units after 5 days. The data set is classed as functional, BCG str. ATCC 35743.
Data set [11] has as its system Mycobacterium tuberculosis. The data set can be described thus: Bactericidal activity against Mycobacterium bovis BCG ATCC 35734 assessed as increase in propidium iodide uptake at 6 uM after 1 to 5 days by flow cytometry. The data set is classed as functional, organism-based. To be noted: BCG str. ATCC 35743.
Data set [12] has as its system Mycobacterium tuberculosis. The data set can be described thus: Bactericidal activity against Mycobacterium bovis BCG ATCC 35734 assessed as reduction in colony forming units at 6 uM after 1 to 5 days by time kill assay. Type of data set: functional, organism-based. To be noted: BCG str. ATCC 35743.
The test system of data set [13] is Mycobacterium tuberculosis. The data set can be described thus: Bactericidal activity against Mycobacterium bovis BCG ATCC 35734 assessed as reduction in membrane potential by measuring red to green fluorescent ratio at 12 uM measured at 20 mins to 3 hrs by DiOC2-dye based fluorescence assay. Type of data set: functional, organism-based. To be noted: BCG str. ATCC 35743.

Data set [14] relates to Mycobacterium tuberculosis. The data set can be described thus: Bactericidal activity against Mycobacterium bovis BCG ATCC 35734 assessed as reduction in membrane potential by measuring red to green fluorescent ratio at 12 uM measured after 1 to 5 days by DiOC2-dye based fluorescence assay. Type of data set: functional, organism-based. To be noted: BCG str. ATCC 35743. The essentials:
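Membrane potential in treated BCG cultures tracked as DiOC2 red/green fluorescence ratio over extended exposure of 1, 3 and 5 days.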

Data set [15] concerns Mycobacterium tuberculosis. The experiment in a line: Bactericidal activity against Mycobacterium bovis BCG ATCC 35734 assessed as cell elongation at 12 uM after 1 to 5 days by acid-fast staining-based light microscopy. Type of data set: functional, organism-based. Particulars: BCG str. ATCC 35743.
Data set [16] concerns Mycobacterium tuberculosis. The experiment in a line: Bactericidal activity against Mycobacterium bovis BCG ATCC 35734 assessed as suppression of reductive capacity by measuring decrease in formazan formation after 0.5 to 1 hr by MTT reduction assay. To be noted: BCG str. ATCC 35743. Type of data set: functional, organism-based. The essentials: (§2)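 BCG cultures exposed to 0.2–100 μM for 30 min and 1 h, then MTT added; formazan production read at 595 nm against drug-free basal absorbance; CCCP 100 μM reference; representative of two independent experiments.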

The subject of data set [17] is Mycobacterium tuberculosis. The data set can be described thus: Bactericidal activity against Mycobacterium bovis BCG ATCC 35734 assessed as reduction in oxygen consumption at 15 times MIC90 after 1 hr by methylene blue-based assay. The data set is classed as functional, organism-based. Particulars: BCG str. ATCC 35743.
Data set [18] deals with Mycobacterium tuberculosis. The data set can be described thus: Bactericidal activity against Mycobacterium bovis BCG ATCC 35734 assessed as reduction in oxygen consumption at 5 times MIC90 after 1 hr by methylene blue-based assay. Type of data set: functional, organism-based. To be noted: BCG str. ATCC 35743.
Data set [19] concerns Mycobacterium tuberculosis. The experiment in a line: Bactericidal activity Mycobacterium bovis BCG ATCC 35734 assesses as cell death at 15 times MIC90 after 1 hr in presence of methylene blue. To be noted: BCG str. ATCC 35743. Type of data set: functional, organism-based.
Data set [20] has as its system Mycobacterium tuberculosis. The data set can be described thus: Bactericidal activity against Mycobacterium bovis BCG ATCC 35734 assessed as reduction in oxygen consumption at 10 times MIC90 after 1 hr by methylene blue-based assay. Particulars: BCG str. ATCC 35743. Type of data set: functional, organism-based.
The test system of data set [21] is Mycobacterium tuberculosis. The experiment in a line: Bactericidal activity against Mycobacterium bovis BCG ATCC 35734 assessed as suppression of reductive capacity by measuring decrease in formazan formation at 100 uM after 0.5 to 1 hr by MTT reduction assay. Type of data set: functional. On the set-up: scale not given: the % may be the effect or the level left. The gist of the method: as §2

Data set [22] concerns Mycobacterium tuberculosis. The data set can be described thus: Bactericidal activity against Mycobacterium bovis BCG ATCC 35734 assessed as reduction in membrane potential by measuring red to green fluorescent ratio at 100 uM measured at 3 hrs by DiOC2-dye based fluorescence assay. The data set is classed as functional, organism-based. Particulars: BCG str. ATCC 35743.

From ChEMBL document CHEMBL4130564, “Indolylalkyltriphenylphosphonium Analogues Are Membrane-Depolarizing Mycobactericidal Agents” (ACS Med Chem Lett, 2017) come the findings set out here.

SMILES strings stand for the structures. Activity calls are given as the source filed them. The rule behind the calls is not given here.

For `CCCCCCCCn1cc(CN2CCC3(CCc4ccccc43)CC2)c2ccc(OC)cc21`, the outcome in data set [1] and in data set [2] was Active.

As for `NNC(=O)c1ccncc1`, the outcome in data set [3] was Active. For the same compound, the outcome in data set [4] was inactive.

The MIC50 is an inhibitory concentration at the 50% level, which refers to growth in some studies and to a panel of isolates in others. In general, MIC90 refers to an inhibitory concentration at the 90% level, which refers to growth in some studies and to a panel of isolates in others. In general, IC50 refers to the concentration that gives 50% inhibition. The HC50 is the concentration that lyses half of the red blood cells. For orientation: ΔTm means the change in melting temperature against a reference sample. Take `COc1cccc2ccn(CCCCC[P+](c3ccccc3)(c3ccccc3)c3ccccc3)c12.[I-]`: the MIC50 in data set [5] and in data set [6] was 2 µM in each case. Further, the MIC90 in [5] came to 3 µM; in data set [6] it was 6 µM. Besides, the IC50 in [7] was 18 µM. Besides, in data set [8], the HC50 at 1 h is > 300 µM. In addition, in [9], the ΔTm was 1 °C. For the same compound, in data set [10], the MBC99 was 3 µM. In addition, in data set [10] (Mycobacterium tuberculosis, BCG ATCC 35734, 120 h, read-out: MBC99.9), the MBC was 6 µM. The outcome in data set [11], in data set [12], in data set [13], in data set [14], in [15] and in [17] was Active. The outcome in data set [20] was Active. Besides, the Activity result in data set [16] is “Dose-dependent effect”; in [19], “Toxic”. Besides, the result in data set [18] was inactive.

As to `N#CC(C#N)=NNc1cccc(Cl)c1` [CARBONYL CYANIDE M-CHLOROPHENYLHYDRAZONE], the Activity in [21] is recorded as 50%. In addition, in [22], the result was Active.
